Measurements taken from ChEMBL document CHEMBL4028872, “Structure-Activity Relationship, Pharmacological Characterization, and Molecular Modeling of Noncompetitive Inhibitors of the Betaine/γ-Aminobutyric Acid Transporter 1 (BGT1)” (J Med Chem, 2017).

Experiments:
Format in all cases: cell-based
[1] = target: Sodium- and chloride-dependent GABA transporter 1 (Homo sapiens, UniProt P30531)
[2] = target: T1, Sodium- and chloride-dependent betaine transporter (Homo sapiens, UniProt P48065); assay: Inhibition of human BGT1 expresses in tsA201 cells assessed as reduction in [3H]GABA uptake after 3 mins by scintillation counting method
T1 sequence (P48065 whole entry): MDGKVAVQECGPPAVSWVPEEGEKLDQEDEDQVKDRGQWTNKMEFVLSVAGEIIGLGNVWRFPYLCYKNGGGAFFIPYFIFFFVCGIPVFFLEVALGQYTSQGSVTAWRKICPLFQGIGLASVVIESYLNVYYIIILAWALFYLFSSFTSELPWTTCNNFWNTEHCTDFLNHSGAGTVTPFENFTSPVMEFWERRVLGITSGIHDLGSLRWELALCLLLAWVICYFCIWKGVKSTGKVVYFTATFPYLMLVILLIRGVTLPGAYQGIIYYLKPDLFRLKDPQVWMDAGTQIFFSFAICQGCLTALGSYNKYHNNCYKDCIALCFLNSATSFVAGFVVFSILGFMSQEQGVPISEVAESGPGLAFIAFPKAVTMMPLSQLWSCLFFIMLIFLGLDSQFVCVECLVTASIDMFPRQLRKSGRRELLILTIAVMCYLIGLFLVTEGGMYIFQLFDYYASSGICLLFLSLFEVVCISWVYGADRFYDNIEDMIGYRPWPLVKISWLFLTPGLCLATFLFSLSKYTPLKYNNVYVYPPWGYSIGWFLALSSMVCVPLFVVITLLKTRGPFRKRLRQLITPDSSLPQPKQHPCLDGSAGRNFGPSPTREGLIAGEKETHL
Outline: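 tsA201 cells transiently transfected with wild-type or mutant human BGT1 (PolyFect) were plated about 24 h before assay. Three ice-cold washes followed, then scintillation counting.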

[3] = target: T2, Sodium- and chloride-dependent GABA transporter 3 (Homo sapiens, UniProt P48066); assay: Inhibition of human GAT3 expresses in tsA201 cells assessed as reduction in [3H]GABA uptake after 3 mins by scintillation counting method
T2 sequence (P48066 whole entry): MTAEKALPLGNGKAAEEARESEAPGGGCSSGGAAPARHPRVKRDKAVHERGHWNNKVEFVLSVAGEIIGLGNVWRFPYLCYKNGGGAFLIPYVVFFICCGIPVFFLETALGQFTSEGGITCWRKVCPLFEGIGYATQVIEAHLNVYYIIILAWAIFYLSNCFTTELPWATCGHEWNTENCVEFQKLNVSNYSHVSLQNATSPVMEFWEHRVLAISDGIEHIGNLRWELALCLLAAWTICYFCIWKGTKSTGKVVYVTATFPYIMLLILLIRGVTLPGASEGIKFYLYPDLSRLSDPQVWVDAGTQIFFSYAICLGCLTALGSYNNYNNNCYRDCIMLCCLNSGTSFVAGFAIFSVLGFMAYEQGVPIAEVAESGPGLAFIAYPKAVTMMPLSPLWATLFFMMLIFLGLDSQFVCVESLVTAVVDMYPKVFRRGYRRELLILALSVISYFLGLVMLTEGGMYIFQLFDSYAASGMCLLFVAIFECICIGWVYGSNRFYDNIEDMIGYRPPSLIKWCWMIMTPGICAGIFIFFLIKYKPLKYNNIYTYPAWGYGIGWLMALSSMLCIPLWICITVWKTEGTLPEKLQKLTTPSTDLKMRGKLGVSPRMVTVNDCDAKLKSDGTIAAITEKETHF
Outline: (§1)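 Wild-type human GAT transiently expressed in tsA201 cells via pcDNA5/FRT and PolyFect. Uptake of 30 nM [3H]GABA was run for 3 min at 37 °C in HBSS/20 mM HEPES with 1 mM CaCl2 and 1 mM MgCl2, pH 7.4, across a range of test concentrations. Ice-cold washes were followed by scintillation counting. IC50 was obtained by sigmoidal variable-slope fitting, reported as mean pIC50 ± S.E.M.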

[4] = target: T3, Sodium- and chloride-dependent GABA transporter 2 (Homo sapiens, UniProt Q9NSD5); assay: Inhibition of human GAT2 expresses in tsA201 cells assessed as reduction in [3H]GABA uptake after 3 mins by scintillation counting method
T3 sequence (Q9NSD5 whole entry): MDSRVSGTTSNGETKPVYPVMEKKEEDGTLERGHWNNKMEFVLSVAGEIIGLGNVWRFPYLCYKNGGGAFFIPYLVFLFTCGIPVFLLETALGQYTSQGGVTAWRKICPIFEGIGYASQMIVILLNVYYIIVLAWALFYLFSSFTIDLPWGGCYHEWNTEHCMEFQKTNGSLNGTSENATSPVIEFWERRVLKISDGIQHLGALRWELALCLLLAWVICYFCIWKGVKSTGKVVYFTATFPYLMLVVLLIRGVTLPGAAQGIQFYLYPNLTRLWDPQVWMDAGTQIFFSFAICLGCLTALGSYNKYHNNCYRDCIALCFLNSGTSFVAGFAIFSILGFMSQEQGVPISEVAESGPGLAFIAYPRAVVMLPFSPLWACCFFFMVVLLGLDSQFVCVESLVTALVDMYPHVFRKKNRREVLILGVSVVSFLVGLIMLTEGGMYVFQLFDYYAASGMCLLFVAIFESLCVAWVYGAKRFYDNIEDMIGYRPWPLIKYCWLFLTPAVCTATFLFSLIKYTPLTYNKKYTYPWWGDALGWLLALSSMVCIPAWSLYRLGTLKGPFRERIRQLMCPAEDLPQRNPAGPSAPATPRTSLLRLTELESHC
Outline: as §1

Sequence of Sodium- and chloride-dependent GABA transporter 1 (P30531 whole entry): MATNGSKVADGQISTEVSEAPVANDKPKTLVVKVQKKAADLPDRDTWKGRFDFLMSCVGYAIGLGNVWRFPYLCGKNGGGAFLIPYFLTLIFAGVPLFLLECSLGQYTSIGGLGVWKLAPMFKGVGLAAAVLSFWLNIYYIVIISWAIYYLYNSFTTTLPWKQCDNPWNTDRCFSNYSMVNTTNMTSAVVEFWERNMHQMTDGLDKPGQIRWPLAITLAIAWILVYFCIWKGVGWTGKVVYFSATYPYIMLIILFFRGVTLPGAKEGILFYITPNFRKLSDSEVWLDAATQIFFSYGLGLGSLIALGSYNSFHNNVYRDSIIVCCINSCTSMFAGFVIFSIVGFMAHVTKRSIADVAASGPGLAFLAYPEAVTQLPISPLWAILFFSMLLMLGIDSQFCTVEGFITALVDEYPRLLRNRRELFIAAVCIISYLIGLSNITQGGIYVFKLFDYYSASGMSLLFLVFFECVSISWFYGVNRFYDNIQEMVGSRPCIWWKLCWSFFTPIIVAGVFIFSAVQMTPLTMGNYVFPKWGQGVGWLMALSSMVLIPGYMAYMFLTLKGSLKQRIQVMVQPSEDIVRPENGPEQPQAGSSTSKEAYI

Row | SMILES | IC50 ([1]; read-out: IC50) [µM] | IC50 ([2]; read-out: IC50) [µM] | IC50 ([3]; read-out: IC50) [µM] | IC50 ([4]; read-out: IC50) [µM] | IC50 [1] [µM] | IC50 [2] [µM] | IC50 [3] [µM] | IC50 [4] [µM]
1 | CN1CCC(NC(=O)c2ccc(Cl)cc2Cl)CC1 | > 1000 | > 1000 | > 1000 | > 1000 |  |  |  | 
2 | O=C(NC1CCN(Cc2ccccc2)CC1)c1cccc(C(F)(F)F)c1 | > 500 | 170 | > 500 | > 500 |  |  |  | 
3 | CCN1CCC(NC(=O)c2ccc(Cl)cc2Cl)CC1 | > 1000 | > 1000 | > 1000 | > 1000 |  |  |  | 
4 | O=C(NC1CCN(Cc2cccnc2)CC1)c1ccc(Cl)cc1Cl | > 1000 | > 1000 | > 1000 | > 1000 |  |  |  | 
5 | O=C(NC1CCNCC1)c1ccc(Cl)cc1Cl | > 1000 | > 1000 | > 1000 | > 1000 |  |  |  | 
6 | CCCN1CCC(NC(=O)c2ccc(Cl)cc2Cl)CC1 | > 1000 | > 1000 | > 1000 | > 1000 |  |  |  | 
7 | O=C(NC1CCN(Cc2ccccc2)CC1)c1ccccc1 | > 1000 | 290 | > 1000 | > 1000 |  |  |  | 
8 | N#Cc1ccc(CN2CCC(NC(=O)c3ccc(Cl)cc3Cl)CC2)cc1 | > 50 | > 50 | > 50 | > 50 |  |  |  | 
9 | CC(C)(C)OC(=O)CN1CCC(NC(=O)c2ccc(Cl)cc2Cl)CC1 | > 1000 | > 1000 | > 1000 | > 1000 |  |  |  | 
10 | CCOP(=O)(CCCN1CCC(NC(=O)c2ccc(Cl)cc2Cl)CC1)OCC | > 1000 | > 1000 | > 1000 | > 1000 |  |  |  | 
11 | O=C(NC1CCN(Cc2ccc([N+](=O)[O-])cc2)CC1)c1ccc(Cl)cc1Cl | > 100 | > 100 | > 100 | > 100 |  |  |  | 
12 | O=C(O)CN1CCC(NC(=O)c2ccc(Cl)cc2Cl)CC1 | > 1000 | > 1000 | > 1000 | > 1000 |  |  |  | 
13 | O=C(NC1CCN(Cc2ccc3ccccc3n2)CC1)c1ccc(Cl)cc1Cl | > 50 | > 50 | > 50 | > 50 |  |  |  | 
14 | COc1cccc(C(=O)NC2CCN(Cc3ccccc3)CC2)c1OC | > 500 | 91 | > 500 | > 500 |  |  |  | 
15 | O=C(CN1CCC(NC(=O)c2ccc(Cl)cc2Cl)CC1)c1ccccc1 | > 100 | > 100 | > 100 | > 100 |  |  |  | 
16 | O=C(NC1CCN(Cc2ccccc2[N+](=O)[O-])CC1)c1ccc(Cl)cc1Cl | > 100 | > 100 | > 100 | > 100 |  |  |  | 
17 | CC(C)C(=O)NC1CCN(Cc2ccccc2)CC1 | > 1000 | > 1000 | > 1000 | > 1000 |  |  |  | 
18 | O=C(NC1CCN(Cc2ccccc2)CC1)c1ccc2c(c1)OCO2 |  |  |  |  | > 100 | 42 | > 100 | 63
19 | O=C(NC1CCN(Cc2ccccc2)CC1)c1ccc(F)cc1 | > 300 | 100 | > 300 | > 300 |  |  |  | 
20 | COC(=O)c1ccc(CN2CCC(NC(=O)c3ccc(Cl)cc3Cl)CC2)cc1 | > 100 | > 100 | > 100 | > 100 |  |  |  | 
21 | C#CCN1CCC(NC(=O)c2ccc(Cl)cc2Cl)CC1 | > 1000 | > 1000 | > 1000 | > 1000 |  |  |  | 
22 | O=C(NC1CCN(Cc2ccccc2)CC1)c1ccc2ccccc2c1 |  |  |  |  | > 100 | 15 | > 100 | 23
23 | N#Cc1ccccc1CN1CCC(NC(=O)c2ccc(Cl)cc2Cl)CC1 | > 50 | > 50 | > 50 | > 50 |  |  |  | 
24 | N#CCCCN1CCC(NC(=O)c2ccc(Cl)cc2Cl)CC1 | > 1000 | > 1000 | > 1000 | > 1000 |  |  |  | 
25 | O=C(NC1CCN(Cc2ccccn2)CC1)c1ccc(Cl)cc1Cl | > 1000 | > 1000 | > 1000 | > 1000 |  |  |  | 
26 | O=C(NC1CCN(Cc2ccc(I)cc2)CC1)c1ccc(Cl)cc1Cl | > 100 | > 100 | > 100 | > 100 |  |  |  | 
27 | CCOc1ccccc1C(=O)NC1CCN(Cc2ccccc2)CC1 | > 500 | 180 | > 500 | > 500 |  |  |  | 
28 | O=C(NC1CCN(Cc2ccc3ccccc3c2)CC1)c1ccc(Cl)cc1Cl | > 50 | > 50 | > 50 | > 50 |  |  |  | 
29 | O=C(NC1CCN(Cc2ccncc2)CC1)c1ccc(Cl)cc1Cl | > 1000 | > 1000 | > 1000 | > 1000 |  |  |  | 
30 | O=C(NC1CCN(C/C=C/c2ccccc2)CC1)c1ccc(Cl)cc1Cl | > 100 | > 100 | > 100 | > 100 |  |  |  | 
